Test results from the RNAGym collection of RNA variant scans (doi:10.1002/anie.201605470).

B1: Osa-1-4 twister ribozyme (parent)
chain: CCGCCUAACACUGCCAAUGCCGGUCCCAAGCCCGGAUAAAAGUGGAGGGGGCGG

Variants of: B1
Test: self-cleavage, relative activity (ratio to wild type); higher = more cleavage; co-transcriptional
Method in brief: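 A DNA template encoding a 54-nucleotide twister ribozyme from Oryza sativa was made so that each of the 48 positions downstream of the cleavage site carried 97 % wild-type base and 1 % of each other base. Transcription in vitro ran for 2 h at 37 °C, during which the ribozyme could cleave itself. Reverse transcription used a template-switching oligonucleotide, and the products were PCR-amplified and deep-sequenced. Each read was scored as cleaved or uncleaved by whether upstream sequence was present, and relative activity is the fraction cleaved normalised to wild type.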

Row | Variant | self-cleavage
1 | CCGCCUAACACUGCCAAUGCCGUUCCCAAGCCCAGAUAAAAGUGGAGGGGGCGG | 0.04
2 | CCGCCUAACACUGCCAAUGCCGAUCCCAAGCCCGGAUAAAAGUGGAGGAGGCGG | 0.06
3 | CCGCCUAACACUGCCAAUGCCGAUCCCAAGCCCGGAUAAAAGUGGAGGUGGCGG | 0.06
4 | CCGCCUAACACUGCCAAUGCCGAUCCCAAGCCCGGAUAAAAGUGGAGGCGGCGG | 0.05
5 | CCGCCUAACACUGCCAAUGCCGCUCCCAAGCCCGGAUAAAAGUGGAGGGGGCGG | 0.05
6 | CCGCCUAACACUGCCAAUGCCGUUCCCAAGCCCGGAUAAAAGUGGAGGGGGCGG | 0.18
7 | CCGCCUAACACUGCCAAUGCCGCUCCCAAACCCGGAUAAAAGUGGAGGGGGCGG | 0.02
8 | CCGCCUAACACUGCCAAUGCCGCUCCCAACCCCGGAUAAAAGUGGAGGGGGCGG | 0.02
9 | CCGCCUAACACUGCCAAUGCCGCUCCCAAUCCCGGAUAAAAGUGGAGGGGGCGG | 0.02
10 | CCGCCUAACACUGCCAAUGCCGUUCCCAAGCCCGGAUAAAAAUGGAGGGGGCGG | 0.05
11 | CCGCCUAACACUGCCAACGCCGAUCCCAAGCCCGGAUAAAAGUGGAGGGGGCGG | 0.49
12 | CCGCCUAACACUGCCAAGGCCGAUCCCAAGCCCGGAUAAAAGUGGAGGGGGCGG | 0.38
13 | CCGCCUAACACUGCCAAAGCCGAUCCCAAGCCCGGAUAAAAGUGGAGGGGGCGG | 0.59
14 | CCGCCUAACACUGCCAAUGCCGAUCCCAAGCCCGGAUAAAAGUGGAGGGGGCCG | 0.06
15 | CCGCCUAACACUGCCAAUGCCGAUCCCAAGCCCGGAUAAAAGUGGAGGGGGCUG | 0.11
16 | CCGCCUAACACUGCCAAUGCCGAUCCCAAGCCCGGAUAAAAGUGGAGGGGGCAG | 0.15
17 | CCGCCUAACACUGCCAAUGCCGAGCCCAAGCCCGGAUAAAAGUGGAGGGGGCGG | 0.02
18 | CCGCCUAACACUGCCAAUGCCGAACCCAAGCCCGGAUAAAAGUGGAGGGGGCGG | 0.09
19 | CCGCCUAACACUGCCAAUGCCGACCCCAAGCCCGGAUAAAAGUGGAGGGGGCGG | 0.05
20 | CCGCCUAACACUGCCAAUGCCGCUCCCAAGCCCGGAUAAAAAUGGAGGGGGCGG | 0.05
21 | CCGCCUAACACUGCCAAUGCCGCUCCCAAGCCCGGAUAAAAUUGGAGGGGGCGG | 0.02
22 | CCGCCUAACACUGCCAAUGCCGCUCCCAAGCCCGGAUAAAACUGGAGGGGGCGG | 0.05
23 | CCGCCUAACACUGCCAAUGCCGUUCCCAAGCCCGUAUAAAAGUGGAGGGGGCGG | 0.05
24 | CCGCCUAACACUGCCAAUGCCGUUCCCAAGCCCGAAUAAAAGUGGAGGGGGCGG | 0.04
25 | CCGCCUAACACUGCCAAUGCCGUUCCCAAGCCCGCAUAAAAGUGGAGGGGGCGG | 0.05

Row | Variant | self-cleavage
26 | CCGCCUAACACUGCCAAUGCCGCUCCCAAGCCCGGAUAAAAGUGGAGGAGGCGG | 0.03
27 | CCGCCUAACACUGCCAAUGCCGCUCCCAAGCCCGGAUAAAAGUGGAGGCGGCGG | 0.02
28 | CCGCCUAACACUGCCAAUGCCGCUCCCAAGCCCGGAUAAAAGUGGAGGUGGCGG | 0.03
29 | CCGCCUAACACUGCCAAUGCCGCUCCCAAGCCCGGAUAAAAGUGGAGGGGGCGC | 0.05
30 | CCGCCUAACACUGCCAAUGCCGCUCCCAAGCCCGGAUAAAAGUGGAGGGGGCGA | 0.06
31 | CCGCCUAACACUGCCAAUGCCGCUCCCAAGCCCGGAUAAAAGUGGAGGGGGCGU | 0.06
32 | CCGCCUAACACUGCCAAUGCCGCUCCCAAGCCCGGAUAAAAGUGGAGGGUGCGG | 0.05
33 | CCGCCUAACACUGCCAAUGCCGCUCCCAAGCCCGGAUAAAAGUGGAGGGCGCGG | 0.04
34 | CCGCCUAACACUGCCAAUGCCGCUCCCAAGCCCGGAUAAAAGUGGAGGGAGCGG | 0.04
35 | CCGCCUAACACUGCCAAUGCCGCACCCAAGCCCGGAUAAAAGUGGAGGGGGCGG | 0.03
36 | CCGCCUAACACUGCCAAUGCCGCGCCCAAGCCCGGAUAAAAGUGGAGGGGGCGG | 0.01
37 | CCGCCUAACACUGCCAAUGCCGCCCCCAAGCCCGGAUAAAAGUGGAGGGGGCGG | 0.04
38 | CCGCCUAACACUGCCAAUGCCGCUCCCAAGCCCGUAUAAAAGUGGAGGGGGCGG | 0.04
39 | CCGCCUAACACUGCCAAUGCCGCUCCCAAGCCCGCAUAAAAGUGGAGGGGGCGG | 0.06
40 | CCGCCUAACACUGCCAAUGCCGCUCCCAAGCCCGAAUAAAAGUGGAGGGGGCGG | 0.04
41 | CCGCCUAACACGGCCAAUGCCGCUCCCAAGCCCGGAUAAAAGUGGAGGGGGCGG | 0.04
42 | CCGCCUAACACAGCCAAUGCCGCUCCCAAGCCCGGAUAAAAGUGGAGGGGGCGG | 0.04
43 | CCGCCUAACACCGCCAAUGCCGCUCCCAAGCCCGGAUAAAAGUGGAGGGGGCGG | 0.04
44 | CCGCCUAACACUGCCAAUGCCGCUCCCAAGCCCGGAUAAAAGUGGAGAGGGCGG | 0.02
45 | CCGCCUAACACUGCCAAUGCCGCUCCCAAGCCCGGAUAAAAGUGGAGCGGGCGG | 0.02
46 | CCGCCUAACACUGCCAAUGCCGCUCCCAAGCCCGGAUAAAAGUGGAGUGGGCGG | 0.02
47 | CCGCCUAACACUGCCAAUGCCGCUCCCAAGCCCGGAUAAAAGGGGAGGGGGCGG | 0.06
48 | CCGCCUAACACUGCCAAUGCCGCUCCCAAGCCCGGAUAAAAGCGGAGGGGGCGG | 0.05
49 | CCGCCUAACACUGCCAAUGCCGCUCCCAAGCCCGGAUAAAAGAGGAGGGGGCGG | 0.05
